In brackets after ≈: the same amount, converted by molar mass.

6 molecules from ChEMBL document CHEMBL1795341, “Efficient synthesis, structural characterization and anti-microbial activity of chiral aryl boronate esters of 1,2-O-isopropylidene-α-D-xylofuranose” (2011) can be followed below.

Holding throughout (type): functional
For assay [1], the system named is Candida albicans. Briefly: Antifungal activity against Candida albicans MTCC 227 at 100 ug after 48 hrs by agar well diffusion method. To be noted: MTCC 227, 48 h, read-out: DIZ. The method, boiled down: (§1)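 Agar well diffusion on potato dextrose agar; 0.5 ml week-old culture spread over solidified plates, 6 mm wells bored. Compounds dissolved in DMSO at different concentrations and added to wells, with controls. Incubated 27 °C for 48 h; inhibition zone diameter measured in mm; three to four replicates per treatment.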
For orientation: In agar diffusion tests the substance spreads into inoculated agar from a disc or well.

Another assay relates to Staphylococcus aureus. Put plainly: Antibacterial activity against Staphylococcus aureus MTCC 96 by broth microdilution method.
The test system of assay [2] is Diutina rugosa. Put plainly: Antifungal activity against Candida rugosa NCIM 3462 at 150 ug after 48 hrs by agar well diffusion method. To be noted: NCIM 3462, 48 h, read-out: DIZ. An outline of the steps: as §1
A further assay relates to Klebsiella pneumoniae. Briefly: Antibacterial activity against Klebsiella pneumoniae MTCC 618 by broth microdilution method.
In assay [3] the test system is Aspergillus niger. Put plainly: Antifungal activity against Aspergillus niger MTCC 282 at 150 ug after 48 hrs by agar well diffusion method. The note with it: MTCC 282, 48 h, read-out: DIZ. The method, boiled down:
as §1

The subject of assay [4] is Staphylococcus epidermidis. Briefly: Antibacterial activity against Staphylococcus epidermidis MTCC 2639 by broth microdilution method. In general terms: In broth dilution the organism is exposed to a series of concentrations in liquid medium.
The subject of a further assay is Bacillus subtilis. Put plainly: Antibacterial activity against Bacillus subtilis MTCC 441 by broth microdilution method.
The next assay concerns Pseudomonas aeruginosa. Put plainly: Antibacterial activity against Pseudomonas aeruginosa MTCC 741 by broth microdilution method.
Assay [5] deals with Diutina rugosa. Put plainly: Antifungal activity against Candida rugosa NCIM 3462 at 100 ug after 48 hrs by agar well diffusion method. The note with it: NCIM 3462, 48 h, read-out: DIZ. An outline of the steps: as §1
A further assay has as its system Escherichia coli. Briefly: Antibacterial activity against Escherichia coli MTCC 443 by broth microdilution method.
The subject of assay [6] is Aspergillus niger. Briefly: Antifungal activity against Aspergillus niger MTCC 282 at 100 ug after 48 hrs by agar well diffusion method. To be noted: MTCC 282, 48 h, read-out: DIZ. An outline of the steps: as §1
In assay [7] the test system is Candida albicans. Put plainly: Antifungal activity against Candida albicans MTCC 227 at 150 ug after 48 hrs by agar well diffusion method. The note with it: MTCC 227, 48 h, read-out: DIZ. The method, boiled down: as §1
For assay [8], the system named is Saccharomyces cerevisiae. Briefly: Antifungal activity against Saccharomyces cerevisiae MTCC 36 at 100 ug after 48 hrs by agar well diffusion method. The note with it: MTCC 36, 48 h, read-out: DIZ. The method, boiled down: as §1
The test system of assay [9] is Saccharomyces cerevisiae. Briefly: Antifungal activity against Saccharomyces cerevisiae MTCC 36 at 150 ug after 48 hrs by agar well diffusion method. The note with it: MTCC 36, 48 h, read-out: DIZ. An outline of the steps:
as §1

A word on the MIC: it is the least concentration at which growth counts as inhibited. A low value points to greater potency. Take `CC1(C)O[C@H]2O[C@@H]3COB(c4ccc(C=O)cc4)O[C@@H]3[C@H]2O1`: the zone of inhibition at 100 µg/disc in the assay with Candida albicans [1] is 12 mm; in the assay with Diutina rugosa [5], 13 mm; in the assay with Aspergillus niger [6], 6 mm; in the assay with Saccharomyces cerevisiae [8], 14 mm. Further, the minimal inhibitory concentration (MIC) against Staphylococcus aureus is 9.38 µg/mL (≈ 30.8 µM); in the assay with Klebsiella pneumoniae, 4.68 µg/mL (≈ 15.4 µM); in assay [4] it was 18.8 µg/mL (≈ 61.7 µM); against Bacillus subtilis, 18.8 µg/mL (≈ 61.7 µM); in the assay on Pseudomonas aeruginosa, 37.5 µg/mL (≈ 123 µM); in the assay with Escherichia coli, 4.68 µg/mL (≈ 15.4 µM). Moreover, the zone of inhibition at 150 µg/disc was found to be 17 mm in the assay on Diutina rugosa [2], 8 mm in the assay on Aspergillus niger [3], 14 mm with Candida albicans [7] and 19 mm in the assay on Saccharomyces cerevisiae [9].
`CC1(C)S[C@@H]2[C@H](NC(=O)Cc3ccccc3)C(=O)N2[C@H]1C(=O)O` [PENICILLIN G]: the MIC was 1.56 µg/mL (≈ 4.67 µM) in the assay on Staphylococcus aureus; 6.25 µg/mL (≈ 18.7 µM) with Klebsiella pneumoniae; 3.12 µg/mL (≈ 9.35 µM) in assay [4]; 1.56 µg/mL (≈ 4.67 µM) with Bacillus subtilis; 12.5 µg/mL (≈ 37.4 µM) in the assay on Pseudomonas aeruginosa; 12.5 µg/mL (≈ 37.4 µM) against Escherichia coli.
Regarding `CC1(C)O[C@H]2O[C@@H]3COB(c4ccc5ccccc5c4)O[C@@H]3[C@H]2O1`, the zone of inhibition at 100 µg/disc in the assay on Candida albicans [1] was determined as 6 mm; in the assay on Diutina rugosa [5], 13 mm; in the assay on Aspergillus niger [6], 0 mm; with Saccharomyces cerevisiae [8] it was 7 mm. Further, the MIC with Staphylococcus aureus amounted to 150 µg/mL (≈ 460 µM); against Klebsiella pneumoniae, 150 µg/mL (≈ 460 µM); in assay [4] it was 75 µg/mL (≈ 230 µM); against Bacillus subtilis, 150 µg/mL (≈ 460 µM); in the assay with Pseudomonas aeruginosa, 150 µg/mL (≈ 460 µM); in the assay with Escherichia coli, 150 µg/mL (≈ 460 µM). For the same molecule, the zone of inhibition at 150 µg/disc with Diutina rugosa [2] amounted to 16 mm; with Aspergillus niger [3], 4 mm; in the assay on Candida albicans [7], 9 mm; in the assay with Saccharomyces cerevisiae [9] it was 11 mm.
For `Cc1ccc(B2OC[C@H]3O[C@@H]4OC(C)(C)O[C@@H]4[C@H]3O2)cc1`, the zone of inhibition at 100 µg/disc in the assay with Candida albicans [1], in the assay on Diutina rugosa [5], in the assay on Aspergillus niger [6] and with Saccharomyces cerevisiae [8] was 0 mm in each case. In addition, the minimal inhibitory concentration (MIC) (in the assay with Staphylococcus aureus; in the assay on Klebsiella pneumoniae; in assay [4]; in the assay on Bacillus subtilis; with Pseudomonas aeruginosa; against Escherichia coli) was 150 µg/mL (≈ 517 µM) throughout. Further, the zone of inhibition at 150 µg/disc in the assay on Diutina rugosa [2] is 6 mm; in the assay on Aspergillus niger [3], 0 mm; in the assay on Candida albicans [7], 0 mm; in the assay on Saccharomyces cerevisiae [9], 0 mm.
In the case of `CC1(C)O[C@H]2O[C@@H]3COB(c4cccc([N+](=O)[O-])c4)O[C@@H]3[C@H]2O1`, the zone of inhibition at 100 µg/disc turned out to be 13 mm in the assay with Candida albicans [1], 16 mm in the assay on Diutina rugosa [5], 14 mm in the assay with Aspergillus niger [6] and 11 mm with Saccharomyces cerevisiae [8]. For the same molecule, the MIC against Staphylococcus aureus stood at 4.68 µg/mL (≈ 14.6 µM); with Klebsiella pneumoniae it was 4.68 µg/mL (≈ 14.6 µM); in [4] it was 9.38 µg/mL (≈ 29.2 µM); against Bacillus subtilis, 2.34 µg/mL (≈ 7.29 µM); against Pseudomonas aeruginosa it was 18.8 µg/mL (≈ 58.4 µM); in the assay with Escherichia coli, 9.38 µg/mL (≈ 29.2 µM). Besides, the zone of inhibition at 150 µg/disc in the assay on Diutina rugosa [2] is 20 mm; in the assay with Aspergillus niger [3], 18 mm; in the assay with Candida albicans [7] it was 18 mm; with Saccharomyces cerevisiae [9], 16 mm.
As to `CN[C@@H]1[C@H](O[C@H]2[C@H](O[C@H]3[C@H](O)[C@@H](O)[C@H](N=C(N)N)[C@@H](O)[C@@H]3N=C(N)N)O[C@@H](C)[C@]2(O)C=O)O[C@@H](CO)[C@H](O)[C@H]1O` [STREPTOMYCIN], the minimal inhibitory concentration (MIC) against Staphylococcus aureus is 6.25 µg/mL (≈ 10.7 µM); against Klebsiella pneumoniae, 3.12 µg/mL (≈ 5.37 µM); in assay [4], 3.12 µg/mL (≈ 5.37 µM); against Bacillus subtilis, 6.25 µg/mL (≈ 10.7 µM); against Pseudomonas aeruginosa it was 1.56 µg/mL (≈ 2.69 µM); against Escherichia coli, 6.25 µg/mL (≈ 10.7 µM).
